The source made the active and inactive calls. The rule behind the calls is not given here.
Tests used:
Lactuca sativa [1] = assay: Inhibition of hypocotyl elongation of lettuce seedlings at 100 mg/L after 4 days under 100 uE/m'2 light relative to control; type: functional
Outline: (§1)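 Lactuca sativa cv. Kingcisco seeds sown on filter paper wetted with deionized water, 1 day at 24 °C in continuous light (100 μE/m² s). Uniform seedlings (radicles 2 mm) moved to small dishes on filter paper with 1 mL deionized water containing test compound, kept 4 days at 24 °C in continuous light. Hypocotyl and root lengths measured; mean compared with untreated control; triplicate experiments.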

Lactuca sativa [2] = assay: Induction of root elongation in lettuce seedlings at 100 mg/L after 4 days under 100 uE/m'2 light relative to control; type: functional; outline: as §1
Lactuca sativa [3] = assay: Induction of root elongation in lettuce seedlings at 1 to 100 mg/L after 4 days under 100 uE/m'2 light; type: functional, organism-based; outline: as §1
Lactuca sativa [4] = assay: Inhibition of hypocotyl elongation in lettuce seedlings at 1 to 100 mg/L after 4 days under 100 uE/m'2 light relative to control; type: functional, organism-based; outline: as §1
Lactuca sativa [5] = assay: Inhibition of root elongation in lettuce seedlings at 1 to 100 mg/L after 4 days under 100 uE/m'2 light; type: functional, organism-based; outline: as §1
Lactuca sativa [6] = assay: Induction of hypocotyl elongation in lettuce seedlings at 10 mg/L after 4 days under 100 uE/m'2 light; type: functional; outline: as §1
Lactuca sativa [7] = assay: Induction of hypocotyl elongation in lettuce seedlings at 100 mg/L after 4 days under 100 uE/m'2 light; type: functional; outline: as §1
Lactuca sativa [8] = assay: Induction of hypocotyl elongation in lettuce seedlings at 1 mg/L after 4 days under 100 uE/m'2 light; type: functional; outline: as §1

Row | Structure (SMILES) | Activity (Lactuca sativa [1]) | Activity (Lactuca sativa [2]) | Activity (Lactuca sativa [3]) | Activity (Lactuca sativa [4]) | Activity (Lactuca sativa [5]) | inhibition at 100 µg/mL (Lactuca sativa [1]; 96 h) | Activity (Lactuca sativa [6]) | Activity (Lactuca sativa [7]) | Activity (Lactuca sativa [8])
1 | CC(C)C[C@H]1NC(=O)[C@H](Cc2c[nH]c3ccccc23)NC1=O | inactive | 164% | Active |  |  |  |  |  | 
2 | CC[C@H](C)[C@H]1NC(=O)[C@H](Cc2c[nH]c3ccccc23)NC1=O | inactive | 167% | Active |  |  |  |  |  | 
3 | O=C(O)Cc1c[nH]c2ccccc12 |  |  |  | Active | Active |  |  |  | 
4 | C=CC(C)(C)[C@@]12C[C@H]3C(=O)N[C@H](C(C)C)C(=O)N3[C@@H]1Nc1ccccc12 [BREVICOMPANINE] |  | 212% | Active |  |  | 46% |  |  | 
5 | C=C1C[C@]23C[C@@]1(O)CC[C@H]2[C@@]12C=C[C@H](O)[C@](C)(C(=O)O1)C2[C@@H]3C(=O)O (stereo partly specified) [GIBBERELLINE] |  | 164% | Active |  |  |  | 433% | 433% | 433%

From ChEMBL document CHEMBL1158691, “Brevicompanine C, cyclo-(D-Ile-L-Trp), and cyclo-(D-Leu-L-Trp), plant growth regulators from Penicillium brevi-compactum” (2005)
